Holding throughout (type): functional, cell-based
The target of test [1] is T1, Extracellular calcium-sensing receptor (Rattus norvegicus) (UniProt P48442).
T1 sequence (whole entry): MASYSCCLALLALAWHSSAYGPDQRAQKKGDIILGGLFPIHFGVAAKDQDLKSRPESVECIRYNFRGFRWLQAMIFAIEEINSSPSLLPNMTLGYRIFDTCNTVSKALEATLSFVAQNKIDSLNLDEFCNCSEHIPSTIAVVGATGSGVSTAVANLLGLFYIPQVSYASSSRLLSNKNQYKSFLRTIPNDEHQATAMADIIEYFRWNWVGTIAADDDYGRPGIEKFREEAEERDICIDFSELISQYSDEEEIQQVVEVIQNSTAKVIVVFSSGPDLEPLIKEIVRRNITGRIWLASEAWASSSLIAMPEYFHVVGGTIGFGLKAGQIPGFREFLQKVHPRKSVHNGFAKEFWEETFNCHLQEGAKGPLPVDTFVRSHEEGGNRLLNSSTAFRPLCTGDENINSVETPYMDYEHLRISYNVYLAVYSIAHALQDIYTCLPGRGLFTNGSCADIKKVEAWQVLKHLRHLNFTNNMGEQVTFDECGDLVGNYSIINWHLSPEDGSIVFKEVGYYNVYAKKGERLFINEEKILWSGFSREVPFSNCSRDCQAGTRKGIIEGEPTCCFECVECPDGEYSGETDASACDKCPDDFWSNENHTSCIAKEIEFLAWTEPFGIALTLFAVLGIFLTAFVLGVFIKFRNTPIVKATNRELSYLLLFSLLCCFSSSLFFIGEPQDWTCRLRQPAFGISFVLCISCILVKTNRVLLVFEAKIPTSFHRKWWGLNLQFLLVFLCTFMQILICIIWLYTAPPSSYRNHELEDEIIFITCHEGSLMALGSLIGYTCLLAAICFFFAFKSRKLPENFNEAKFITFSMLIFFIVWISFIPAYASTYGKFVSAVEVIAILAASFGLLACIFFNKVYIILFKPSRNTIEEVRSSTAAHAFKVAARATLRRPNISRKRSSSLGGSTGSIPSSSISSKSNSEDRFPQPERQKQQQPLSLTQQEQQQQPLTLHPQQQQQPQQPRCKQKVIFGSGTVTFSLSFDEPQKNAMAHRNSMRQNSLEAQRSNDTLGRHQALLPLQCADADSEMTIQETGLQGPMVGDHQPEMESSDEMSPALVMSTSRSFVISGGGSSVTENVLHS
Description: Agonist activity at rat CaSR expressed in CHO cells assessed as increase of calcium-induced inositol phosphate accumulation at 10 uM after 24 hrs by HTRF assay relative to calcium. A digest of the protocol: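 CHO cells stably expressing rat brain CaSR are grown in Ham's F-12 (0.3 mM Ca²⁺, 0.6 mM Mg²⁺) and seeded at 4 × 10⁴ cells/well. IP-One HTRF runs 24 h later: 10 min preincubation at 37 °C, then 10 µM compound (from 10 mM DMSO stock) with 3 mM Ca²⁺, 30 min at 37 °C. Values are % of 10 mM Ca²⁺ stimulation, mean with S.E.M.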
Background: TR-FRET usually uses a lanthanide donor and a delayed reading to cut background.

For test [2], the system named is T2, Extracellular calcium-sensing receptor (Homo sapiens), P41180 [E837A].
T2 sequence (whole entry): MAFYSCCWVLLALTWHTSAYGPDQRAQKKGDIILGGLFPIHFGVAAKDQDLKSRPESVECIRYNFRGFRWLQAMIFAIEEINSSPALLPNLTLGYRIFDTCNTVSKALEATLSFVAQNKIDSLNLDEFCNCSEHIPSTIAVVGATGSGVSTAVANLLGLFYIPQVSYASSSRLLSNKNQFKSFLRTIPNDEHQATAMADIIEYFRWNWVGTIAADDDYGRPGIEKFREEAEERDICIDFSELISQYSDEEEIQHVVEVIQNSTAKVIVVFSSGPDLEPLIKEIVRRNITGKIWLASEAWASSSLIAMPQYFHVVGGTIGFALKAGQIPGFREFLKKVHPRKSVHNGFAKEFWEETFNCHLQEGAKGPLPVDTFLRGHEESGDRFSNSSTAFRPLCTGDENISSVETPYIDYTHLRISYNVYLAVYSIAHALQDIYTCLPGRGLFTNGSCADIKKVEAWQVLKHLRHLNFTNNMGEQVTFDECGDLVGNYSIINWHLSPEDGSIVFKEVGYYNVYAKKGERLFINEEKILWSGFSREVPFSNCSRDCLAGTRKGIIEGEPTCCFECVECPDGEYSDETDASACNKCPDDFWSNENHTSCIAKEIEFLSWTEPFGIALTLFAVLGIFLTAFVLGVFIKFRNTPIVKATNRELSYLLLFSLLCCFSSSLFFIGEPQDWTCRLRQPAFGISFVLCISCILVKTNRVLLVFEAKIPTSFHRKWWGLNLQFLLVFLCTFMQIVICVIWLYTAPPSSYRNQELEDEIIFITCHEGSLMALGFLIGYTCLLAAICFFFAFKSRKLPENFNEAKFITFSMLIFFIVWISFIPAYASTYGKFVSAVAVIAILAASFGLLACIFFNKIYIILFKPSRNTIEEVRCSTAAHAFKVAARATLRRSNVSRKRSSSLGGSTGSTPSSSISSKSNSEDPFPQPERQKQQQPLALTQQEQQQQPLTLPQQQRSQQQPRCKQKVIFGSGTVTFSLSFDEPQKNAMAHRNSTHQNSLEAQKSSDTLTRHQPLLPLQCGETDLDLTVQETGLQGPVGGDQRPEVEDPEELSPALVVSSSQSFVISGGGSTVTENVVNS
Description: Agonist activity at human CaSR E837A mutant expressed in HEK293 cells assessed as increase of calcium-induced inositol phosphate accumulation at 10 uM after 48 hrs by HTRF assay relative to calcium. A digest of the protocol: (§1)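 Wild-type or E837A mutant hCaSR (pcDNA3) transiently transfected into HEK293 cells (10⁷ cells, electroporation). Cells are plated on poly-D-lysine and assayed 48 h later. The assay uses a 10 min preincubation at 37 °C, then compound plus 3 mM Ca²⁺ for 30 min at 37 °C. IP-One HTRF read-out is 620/665 nm after 337 nm excitation. Values are % of 10 mM Ca²⁺ response, mean with S.E.M.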

Test [3] has as its target T3, Extracellular calcium-sensing receptor (Homo sapiens) (UniProt P41180).
T3 sequence (whole entry): T2 sequence (whole entry) with A837E, Q1011E
Description: Agonist activity at human CaSR expressed in HEK293 cells assessed as increase of calcium-induced inositol phosphate accumulation at 10 uM after 48 hrs by HTRF assay relative to calcium. A digest of the protocol:
as §1

Each structure is given as a SMILES string. Changes are numbered by the printed parent chain.

As to `C[C@@H](NC[C@@H]1NS(=O)(=O)c2ccccc2-c2ccccc21)c1cccc2ccccc12`, the Activity in test [1] worked out at 19%.
Take `C[C@@H](NC[C@H]1NS(=O)(=O)c2ccccc2-c2ccccc21)c1cccc2ccccc12`: the Activity in test [1] is 29%.
Consider `C[C@@H](NCc1cc2ccccc2[nH]1)c1cccc2ccccc12`, for which the Activity in test [2] was determined as 41%; in test [1], 95%; in test [3], 94%.
`C[C@@H](N[C@@H]1CNS(=O)(=O)c2ccccc21)c1cccc2ccccc12`: the Activity in test [1] came out at 13%.
In the case of `C[C@@H](N[C@H]1CNS(=O)(=O)c2ccccc21)c1cccc2ccccc12`, the Activity in test [1] turned out to be 30%.
In the case of `C[C@@H](NC1CNS(=O)(=O)Oc2ccccc2C1)c1cccc2ccccc12` (single isomer, unassigned; diastereomer 1), the Activity worked out at 1% in test [2], 67% in test [1] and 67% in test [3].
With `C[C@@H](NCC1CCc2ccccc2S(=O)(=O)N1)c1cccc2ccccc12` (single isomer, unassigned; diastereomer 1), the Activity in test [2] is 3%; in test [1], 75%; in test [3] it was 70%.
Take `C[C@@H](NCC1Cc2ccccc2OS(=O)(=O)N1)c1cccc2ccccc12` (single isomer, unassigned; diastereomer 1): the Activity amounted to 51% in test [2], 85% in test [1] and 75% in test [3].
Taken in the same sequence, the figures for `C[C@@H](NCC1Cc2ccccc2S(=O)(=O)N1)c1cccc2ccccc12` (single isomer, unassigned; diastereomer 1) were 22%, 71% and 73%.
Taken in the same sequence, the figures for `C[C@@H](NCC1NS(=O)(=O)c2ccccc21)c1cccc2ccccc12` (single isomer, unassigned; diastereomer 1) were 11%, 57% and 58%.
Taken in the same sequence, the figures for `C[C@@H](NC1CNS(=O)(=O)Oc2ccccc2C1)c1cccc2ccccc12` (single isomer, unassigned; diastereomer 2) were 1%, 17% and 2%.
In the case of `C[C@@H](NCC1CCc2ccccc2S(=O)(=O)N1)c1cccc2ccccc12` (single isomer, unassigned; diastereomer 2), the Activity in test [2] was found to be 1%; in test [1] it was 37%; in test [3], 40%.
For `C[C@@H](NCC1Cc2ccccc2OS(=O)(=O)N1)c1cccc2ccccc12` (single isomer, unassigned; diastereomer 2), in that order: 27%, 76% and 65%.
Taken in the same sequence, the figures for `C[C@@H](NCC1Cc2ccccc2S(=O)(=O)N1)c1cccc2ccccc12` (single isomer, unassigned; diastereomer 2) were 10%, 69% and 64%.
Taken in the same sequence, the figures for `C[C@@H](NCC1NS(=O)(=O)c2ccccc21)c1cccc2ccccc12` (single isomer, unassigned; diastereomer 2) were 11%, 39% and 51%.

These data come from ChEMBL document CHEMBL1800047, “Design and synthesis of cyclic sulfonamides and sulfamates as new calcium sensing receptor agonists” (Bioorg Med Chem Lett, 2010).
